# Screens as filed in PubChem.
# UBC9 SUMO inh: blocks human SUMOylation mediated by UBC9; HTRF SUMOylation assay, SAE1/SAE2 + UBC9, in vitro; inhibition, % at 35 µM; 290,000 compounds, 0.36% hits; in the data active = inhibition above about 50%, passing the limit was not always enough
# Target sequence (P63279 whole entry, looked up): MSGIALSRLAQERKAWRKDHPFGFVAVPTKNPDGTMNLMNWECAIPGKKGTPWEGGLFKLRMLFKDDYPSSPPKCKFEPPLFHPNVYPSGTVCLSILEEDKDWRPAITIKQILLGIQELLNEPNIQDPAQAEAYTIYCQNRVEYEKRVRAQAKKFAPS
# NS3 helicase inh: inhibitors of Hepatitis C virus NS3 helicase; NS3 helicase DNA unwinding, Cy5 molecular beacon fluorescence; inhibition, % at 10.9 µM; 290,000 compounds, 0.56% hits;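 active = inhibition above the mean of all tested compounds plus 3 SD, set per campaign, cut at about 35% in these data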;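 also: 0% = DMSO wells and 100% = thioflavine S control wells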
#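 Measured by: Cy5 fluorescence, 0 and 60 min reads / Assay system: NS3 helicase fragment of HCV / Control set: low DMSO, high thioflavine S at 110 µM / Times: 1 h reaction at 25 °C, ATP-initiated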
# IMP-1 inh: inhibitors of Pseudomonas aeruginosa IMP-1 metallo-beta-lactamase. purified IMP-1, nitrocefin hydrolysis, epi-absorbance fluorescence. inhibition, % at 5.6 µM. 290,000 compounds, 0.45% hits. AID 1556;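 active = inhibition above the mean plus 3 SD of all compounds in the same screening run, cut at about 4.5% in these data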;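 also: 0% = IMP-1 with DMSO and 100% = DMSO wells lacking enzyme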
#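 System: purified IMP-1 / Input: IMP-1 dispensed at 0.2 nM / Medium: 50 mM HEPES pH 7.1, 50 µM ZnSO4, 0.05% Brij 35 / Timing: 15 min enzyme–compound preincubation, then 25 min nitrocefin reaction, 25 °C / Technique: plate fluorescence quenching by hydrolysis product, ex 480/em 530 nm / Repeats: singlicate testing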
# FID counter: displaces DNA intercalator in HCV helicase counter-screen | DNA fluorescent intercalator displacement, fluorescence | inhibition, % at 7.9 µM | 290,000 compounds, 0.17% hits | AID 1845; in the data active = inhibition above about 37%;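 also: 0% = vehicle and 100% = reference compound; higher means more ethidium bromide displaced from hairpin DNA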
# VIM-2 inh: blocks Pseudomonas aeruginosa VIM-2 metallo-beta-lactamase; inhibition, % at 5.6 µM; purified VIM-2, nitrocefin hydrolysis, epi-absorbance fluorescence; 290,000 compounds, 0.89% hits;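 active = inhibition above the mean of all tested compounds plus 3 SD, cutoff set per screening run, cut at about 7.5% in these data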;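 also: red hydrolysis product quenches plate fluorescence so inhibitors raise well fluorescence; 0% = enzyme with DMSO and 100% = DMSO without enzyme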
# Numbers without * were called inactive; . = not tested or not shown. In the library only some 2.1% were active in any assay of this set; here they are far more common.
SMILES,UBC9 SUMO inh,NS3 helicase inh,IMP-1 inh,FID counter,VIM-2 inh
COc1ccc(C(=O)NCC(=O)OCC(=O)N2N=C(c3ccc(Cl)cc3)CC2c2ccco2)cc1OC (stereo not given),-20,-15,-1,-31,6
CCCS(=O)(=O)N1CCN(Cc2ccncc2)CC1,6,-6,5.1*,10,0
COc1ccc(CC(=O)Nc2ccc(-c3cn4ccccc4n3)cc2)cc1,27,-4,-1,-2,-4
CC(C)N1CN(c2ccccc2)C(=S)N(c2ccccc2)C1,10,4,-4,0,-4
COc1cc(C2CC(=O)C3=C(C2)Nc2ncnn2C3c2cccs2)cc(OC)c1OC (stereo not given),21,-5,-2,-16,-1
CCc1cc(=O)oc2c(C)c(OC(C)C(=O)N3CCC[C@@H]3C(=O)O)ccc12 (stereo not given in full),-7,9,0,-20,1
Cc1c(C(=O)N(Cc2ccccc2)C(C)C)oc2ccc(S(=O)(=O)N3CCOCC3)cc12,.,-14,-2,-54,-2
Cc1c(C)c2ccc(OC(C)C(=O)NCCCN3CCOCC3)c(C)c2oc1=O (stereo not given),13,2,1,12,8.6*
COc1cc(/C=C2/C(=O)NN(c3cccc(C)c3)C2=O)cc([N+](=O)[O-])c1O,9,20,-3,-16,-4
COc1ccc(CSCC(=O)Nc2ccccc2)cc1[N+](=O)[O-],-7,8,0,-1,1
O=C(Nc1ccc(NC(=O)c2ccc(S(=O)(=O)c3ccccc3)cc2)cc1)c1ccccc1,14,-2,-3,46*,-3
Cc1ccc(NC(=O)CCS(=O)(=O)c2cccc3nonc23)cc1,3,7,-2,5,-1
Cc1ccc(NC(=O)c2ccc(NCCCN3CCC(C)CC3)c([N+](=O)[O-])c2)cc1F,12,-81,-4,41*,-3
CC(C)OC(=O)C[N+](C)(C)CCN1C(=O)C2C(c3ccccc3)C=CC(c3ccccc3)C2C1=O (stereo not given),15,-41,13*,32,1
Cc1c(CC(=O)NCCCC(=O)O)c(=O)oc2cc3occ(-c4ccccc4)c3cc12,8,19,-4,-25,0
Cn1c2ccccc2c2cc(/C=N/NC(=O)c3cc(O)cc(O)c3)ccc21,12,23,-2,-18,0
CCNc1nc(SCC(=O)Nc2ccc(Cl)c(Cl)c2)nc(N2CCOCC2)n1,-22,-31,-1,-28,-1
CCOC(CCNC(=O)c1cc(-c2cccs2)nc2ccccc12)OCC,21,-4,-2,-27,-1
COc1cc(NCCCCCCCN)c2ncccc2c1,52*,-11,2,3,7.8*
O=C(Cc1csc(N2CCOCC2)n1)N/N=C/c1ccc(O)c(O)c1O,93*,21,0,-18,-3
CCOc1cc(C(N)=O)cc(Br)c1OC,2,5,4.6*,2,2
CCCc1cc(=O)oc2cc(OCC(=O)NCc3cccs3)ccc12,10,-1,-4,-11,-2
COc1cccc2c1cc1c(=O)n(CC(=O)NCCCN3CCCCC3)nc(C)n12,25,-7,-2,4,9.2*
COCC(C)NC(=O)COCc1cc(-c2ccc3c(c2)OCO3)on1 (stereo not given),14,5,-2,-18,0
COc1ccc(NC(=O)CSC(C)c2nc3ccccc3c(=O)[nH]2)cc1 (stereo not given),4,5,-3,-7,0
SMILES,UBC9 SUMO inh,NS3 helicase inh,IMP-1 inh,FID counter,VIM-2 inh
Cc1ccc2sc(N(CCCN(C)C)C(=O)c3ccc(Br)s3)nc2c1C,-5,-10,1,46*,3
O=C(O)CSc1ncnc2c1sc1nc(-c3ccccc3)c3c(c12)CCC3,-162,31,9.4*,-16,-2
C=CCSc1nnc(-c2cc3c(-c4ccccc4)nn(C)c3s2)n1C,25,1,0,-33,9.5*
N#Cc1cn(-c2cccc(C(F)(F)F)c2)c(=O)[nH]c1=O,22,19,-1,-12,-1
O=C(c1ccco1)N1CCN(c2c([N+](=O)[O-])nn(-c3cccc(Cl)c3)[n+]2[O-])CC1,19,8,7.8*,-5,-3
Cc1occc1-c1n[nH]c(=S)n1-c1ccccc1,12,6,-5,0,8.7*
CCOC(=O)C1CCN(C(=O)c2cc3c(=O)n4cccc(C)c4nc3s2)CC1,27,-8,0,-35,10*
COc1ccc(C(=O)NC(=O)COC(=O)c2ccc3ncsc3c2)cc1,68*,9,-4,-3,1
Cc1nc2ccccc2c2oc(C(=O)N3CCC(C)CC3)cc12,19,4,0,-30,11*
Cc1c(Br)c(=O)oc2c(C)c(O)ccc12,44,3,-6,2,8.4*
CCN(CC)S(=O)(=O)c1ccc(N2CCOCC2)c(NS(=O)(=O)c2ccc(C)c(C)c2)c1,8,-13,-4,-25,1
S=C(Nc1ccc2nccnc2c1)N1CCOCC1,89*,0,-2,3,1
COc1ccc(CCn2c(=N)c(C(=O)NCC3CCCO3)cc3c(=O)n4ccccc4nc32)cc1 (stereo not given),18,1,-1,15,5
CN(Cc1ccc2nonc2c1)Cc1nc(CC2CC2)no1,20,-8,0,-8,-3
S=C(Nc1cccc(Cl)c1)Nc1cccc2cnccc12,98*,-7,-4,9,4
O=C(Nc1ccc(Br)cc1)c1ccc(N2C(=O)C3CC=C(Cl)CC3C2=O)cc1 (stereo not given),53*,4,0,-14,-2
CCN(CC)S(=O)(=O)c1cc(NC(=O)Cn2ncc(Cl)c(Cl)c2=O)ccc1C,66*,8,-2,-16,-3
CC(C)(C)NC(=O)COC(=O)c1ccc(Cl)c(S(N)(=O)=O)c1,18,11,-2,2,-3
CC1CC(C)CN(c2cc(N(C)CCO)c([N+](=O)[O-])c3nonc23)C1 (stereo not given),2,-6,-4,-8,-3
CCCc1nn(C)c2c(=O)[nH]c(-c3cc(S(=O)(=O)Nc4ccc(NC(C)=O)cc4)ccc3OCC)nc12,15,8,0,-17,-1
COc1ccc(N=C2NC(=O)/C(=C/c3ccco3)S2)cc1,-8,25,-3,-16,-2
OCCN(CCO)c1ncnc2c1sc1nc(N3CCOCC3)c3c(c12)CCCC3,12,-10,-3,-15,9.0*
CSCC[C@H](NC(=O)[C@H](Cc1ccccc1)n1c(=O)[nH]c2ccccc2c1=O)C(=O)N1CCC[C@H]1C(=O)O,12,-1,-4,-28,-4
O=C(COc1ccc2c3c(c(=O)oc2c1)CCCC3)NCc1cccnc1,13,-3,-2,-16,9.2*
O=C(Cn1cnc([N+](=O)[O-])n1)NCc1ccccc1,29,0,-2,2,-2
Cc1cccc2sc(N(CCCN(C)C)C(=O)c3ccc(S(=O)(=O)N4CCc5ccccc5C4)cc3)nc12,19,-43,0,38*,-2
